“And” between values parts separate entries of the source, which are not always exact repeats. Equal values may be shown once.
Tested on: HEK-293T
Assay: Multiplex assay against HEK293T;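 on Population Tubulin-Different-Phenotype (%): share of the cells with healthy nuclei that show this phenotype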
Assay type: toxicity, cell-based
Conditions: human, 10 µM, compound concentration 10 uM
Summary of the method: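 Live cells were stained at seeding with Hoechst33342, BioTracker Green Microtubule Cytoskeleton Dye, MitoTracker Red and Annexin V Alexa Fluor 680. Following compound addition, they were imaged on a CQ1 microscope at 37°C and 5% CO2 and gated by CellPathfinder machine learning into Hoechst high-intensity objects or normal cells, with normal cells split into healthy, pyknosed or fragmented nuclei and pyknosed cells into mitotic or apoptotic. Tubulin, mitochondrial-mass and membrane-permeability phenotypes are per cents of healthy-nucleus cells.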

With Cn1c(-c2csc(C3CCN(CC4=NC5N=CC=CC5N4)CC3)n2)nc2ccccc21 (stereo not given) [BAY-070] the “Population Apoptotic (%)” value (12 h, replicate 1) was 19% and 14%, the “Population Fragmented Nuclei (%)” value (12 h, replicate 1) was 25% and 9% and the “Population Healthy Nuclei (%)” value (12 h, replicate 1) was 48% and 56%. The “Population Hoechst High Intensity Objects (%)” value (12 h, replicate 1) was 16% and 14%, the “Population Membrane Permeable-Phenotype (%)” value (12 h, replicate 1) was 5% and 3% and the “Population Mitochondria Different-Phenotype (%)” value (12 h, replicate 1) was 5% and 8%. For the same compound, the “Population Mitotic Cells (%)” value (12 h, replicate 1) was 80% and 85%, the “Population Normal (%)” value (12 h, replicate 1) was 83% and 85% and the “Population Pyknosed Nuclei (%)” value (12 h, replicate 1) was 26% and 33%. The “Population Tubulin-Different-Phenotype (%)” value (12 h, replicate 1) was 7% and 10%, the “Total Cell Count” value (12 h, replicate 1) was 591 and 756 and the “Population Apoptotic (%)” value (12 h, replicate 2) was 15% and 10%. The “Population Fragmented Nuclei (%)” value (12 h, replicate 2) was 3% and 6%, the “Population Healthy Nuclei (%)” value (12 h, replicate 2) was 82% and 88% and the “Population Hoechst High Intensity Objects (%)” value (12 h, replicate 2) was 5% and 2%. The “Population Membrane Permeable-Phenotype (%)” value (12 h, replicate 2) was 1%, the “Population Mitochondria Different-Phenotype (%)” value (12 h, replicate 2) was 21% and the “Population Mitotic Cells (%)” value (12 h, replicate 2) was 84% and 89%. The “Population Normal (%)” value (12 h, replicate 2) was 94% and 97%, the “Population Tubulin-Different-Phenotype (%)” value (12 h, replicate 2) was 14% and 5% and the “Total Cell Count” value (12 h, replicate 2) was 1063 and 1470. For the same compound, the “Population Apoptotic (%)” value (24 h, replicate 1) was 15% and 24%, the “Population Fragmented Nuclei (%)” value (24 h, replicate 1) was 10% and 21% and the “Population Healthy Nuclei (%)” value (24 h, replicate 1) was 63% and 62%. The “Population Hoechst High Intensity Objects (%)” value (24 h, replicate 1) was 9% and 10%, the “Population Membrane Permeable-Phenotype (%)” value (24 h, replicate 1) was 6% and the “Population Mitochondria Different-Phenotype (%)” value (24 h, replicate 1) was 7% and 4%. The “Population Mitotic Cells (%)” value (24 h, replicate 1) was 84% and 75%, the “Population Normal (%)” value (24 h, replicate 1) was 90% and 89% and the “Population Pyknosed Nuclei (%)” value (24 h, replicate 1) was 25% and 16%. For the same compound, the “Total Cell Count” value (24 h, replicate 1) was 694 and 578, the “Population Apoptotic (%)” value (24 h, replicate 2) was 9% and 17% and the “Population Fragmented Nuclei (%)” value (24 h, replicate 2) was 14% and 5%. The “Population Healthy Nuclei (%)” value (24 h, replicate 2) was 83% and 87%, the “Population Hoechst High Intensity Objects (%)” value (24 h, replicate 2) was 2% and 5% and the “Population Membrane Permeable-Phenotype (%)” value (24 h, replicate 2) was 5%. For the same compound, the “Population Mitochondria Different-Phenotype (%)” value (24 h, replicate 2) was 1% and 11%, the “Population Mitotic Cells (%)” value (24 h, replicate 2) was 90% and 82% and the “Population Normal (%)” value (24 h, replicate 2) was 97% and 94%. For the same compound, the “Total Cell Count” value (24 h, replicate 2) was 2202 and 1248.
